# Data from ChEMBL document CHEMBL3872252, “New bithiazolyl hydrazones: Novel synthesis, characterization and antitubercular evaluation” (Bioorg Med Chem Lett, 2017).
# Experiments:
# [1] = Antitubercular activity against Mycobacterium tuberculosis H37Ra ATCC 25177 dormant stage infected in human THP1 cells measured on day 12 by nitrate reductase assay; assay type: functional, THP-1; conditions: ATCC 25177, 288 h
# [2] = Antitubercular activity against Mycobacterium tuberculosis H37Ra ATCC 25177 active stage infected in human THP1 cells measured on day 8 by nitrate reductase assay; assay type: functional, THP-1; conditions: ATCC 25177, 192 h
# [3] = Antitubercular activity against Mycobacterium tuberculosis H37Ra ATCC 25177 active stage measured on day 8 by XTT reduction menadione based two-fold dilution assay; assay type: functional; conditions: ATCC 25177, 192 h
# Method in brief: (§1)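 M. tuberculosis H37Ra ATCC 25177 was exposed to 0.7–100 μg/mL in two-fold steps (0.7, 1.5, 3.1 … 100). Active stage was read after 8 days and dormant stage after 12 days of incubation. Inhibition was read by XTT reduction menadione assay (XRMA), absorbance 470 nm. MIC90 is the concentration giving ≥90% inhibition (µg/mL).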
# [4] = Antitubercular activity against Mycobacterium tuberculosis H37Ra ATCC 25177 dormant stage measured on day 12 by XTT reduction menadione based two-fold dilution assay; assay type: functional; conditions: ATCC 25177, 288 h; method in brief: as §1
# [5] = Antitubercular activity against Mycobacterium bovis BCG ATCC 35743 active stage measured on day 8 by nitrate reductase based two-fold dilution assay; assay type: functional, Mycobacterium bovis BCG str. ATCC 35743; conditions: Mycobacterium tuberculosis variant bovis BCG, ATCC 35743, 192 h
# [6] = Antitubercular activity against Mycobacterium bovis BCG ATCC 35743 dormant stage measured on day 12 by nitrate reductase based two-fold dilution assay; assay type: functional, Mycobacterium bovis BCG str. ATCC 35743; conditions: Mycobacterium tuberculosis variant bovis BCG, ATCC 35743, 288 h
# [7] = Cytotoxicity against human THP1 cells by MTT assay; assay type: toxicity, cell-based, THP-1
# [8] = Cytotoxicity against human MCF7 cells by MTT assay; assay type: toxicity, cell-based
# [9] = Cytotoxicity against human HCT116 cells by MTT assay; assay type: toxicity, cell-based, HCT-116
# [10] = Selectivity index, ratio of GI50 for human MCF7 cells to MIC90 for Mycobacterium tuberculosis H37Ra ATCC 25177 active stage; assay type: toxicity, cell-based; conditions: read-out: Selectivity Index
# Method in brief: (§2)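 Cytotoxicity was measured on human MCF-7, HCT116 and THP-1 cells by MTT assay, with paclitaxel as reference. GI50 is the concentration inhibiting 50% of cell growth. The selectivity index is GI50 for the given cell line divided by MIC90 for the given mycobacterial strain and stage.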
# [11] = Selectivity index, ratio of GI50 for human MCF7 cells to MIC90 for Mycobacterium tuberculosis H37Ra ATCC 25177 dormant stage; assay type: toxicity, cell-based; conditions: read-out: Selectivity Index
# Method in brief: (§3)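 Cytotoxicity was measured on human MCF-7, HCT116 and THP-1 cells by MTT assay, with paclitaxel as reference. The selectivity index is GI50 for the given cell line divided by MIC90 for the given mycobacterial strain and stage.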
# [12] = Selectivity index, ratio of GI50 for human MCF7 cells to MIC90 for Mycobacterium bovis BCG ATCC 35743 active stage; assay type: toxicity, cell-based; conditions: read-out: Selectivity Index; method in brief: as §2
# [13] = Selectivity index, ratio of GI50 for human MCF7 cells to MIC90 for Mycobacterium bovis BCG ATCC 35743 dormant stage; assay type: toxicity, cell-based; conditions: read-out: Selectivity Index; method in brief: as §3
# [14] = Selectivity index, ratio of GI50 for human HCT116 cells to MIC90 for Mycobacterium tuberculosis H37Ra ATCC 25177 active stage; assay type: toxicity, cell-based, HCT-116; conditions: read-out: Selectivity Index; method in brief: as §2
# [15] = Selectivity index, ratio of GI50 for human HCT116 cells to MIC90 for Mycobacterium tuberculosis H37Ra ATCC 25177 dormant stage; assay type: toxicity, cell-based, HCT-116; conditions: read-out: Selectivity Index; method in brief: as §3
# [16] = Selectivity index, ratio of GI50 for human HCT116 cells to MIC90 for Mycobacterium bovis BCG ATCC 35743 active stage; assay type: toxicity, cell-based, HCT-116; conditions: read-out: Selectivity Index; method in brief: as §2
# [17] = Selectivity index, ratio of GI50 for human HCT116 cells to MIC90 for Mycobacterium bovis BCG ATCC 35743 dormant stage; assay type: toxicity, cell-based, HCT-116; conditions: read-out: Selectivity Index; method in brief: as §3
# [18] = Selectivity index, ratio of GI50 for human THP1 cells to MIC90 for Mycobacterium tuberculosis H37Ra ATCC 25177 active stage; assay type: toxicity, cell-based, THP-1; conditions: read-out: Selectivity Index; method in brief: as §2
# [19] = Selectivity index, ratio of GI50 for human THP1 cells to MIC90 for Mycobacterium tuberculosis H37Ra ATCC 25177 dormant stage; assay type: toxicity, cell-based, THP-1; conditions: read-out: Selectivity Index; method in brief: as §3
# [20] = Selectivity index, ratio of GI50 for human THP1 cells to MIC90 for Mycobacterium bovis BCG ATCC 35743 active stage; assay type: toxicity, cell-based, THP-1; conditions: read-out: Selectivity Index; method in brief: as §2
# [21] = Selectivity index, ratio of GI50 for human THP1 cells to MIC90 for Mycobacterium bovis BCG ATCC 35743 dormant stage; assay type: toxicity, cell-based, THP-1; conditions: read-out: Selectivity Index; method in brief: as §3
# [22] = tested on: Escherichia coli; assay: Growth inhibition of Escherichia coli at 30 ug/ml; assay type: functional; conditions: read-out: GI
# [23] = tested on: Escherichia coli; assay: Growth inhibition of Escherichia coli at 10 ug/ml; assay type: functional; conditions: read-out: GI
# [24] = tested on: Escherichia coli; assay: Growth inhibition of Escherichia coli at 3 ug/ml; assay type: functional; conditions: read-out: GI
# Method in brief: (§4)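 Screened against Gram-negative E. coli and P. aeruginosa and Gram-positive S. aureus and B. subtilis. Compound was tested at 3 µg/ml, and the read-out is percent growth inhibition.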
# [25] = tested on: Pseudomonas aeruginosa; assay: Growth inhibition of Pseudomonas aeruginosa at 30 ug/ml; assay type: functional; conditions: read-out: GI
# [26] = tested on: Pseudomonas aeruginosa; assay: Growth inhibition of Pseudomonas aeruginosa at 10 ug/ml; assay type: functional; conditions: read-out: GI
# [27] = tested on: Pseudomonas aeruginosa; assay: Growth inhibition of Pseudomonas aeruginosa at 3 ug/ml; assay type: functional; conditions: read-out: GI; method in brief: as §4
# [28] = tested on: Staphylococcus aureus; assay: Growth inhibition of Staphylococcus aureus at 30 ug/ml; assay type: functional; conditions: read-out: GI
# [29] = tested on: Staphylococcus aureus; assay: Growth inhibition of Staphylococcus aureus at 10 ug/ml; assay type: functional; conditions: read-out: GI
# [30] = tested on: Staphylococcus aureus; assay: Growth inhibition of Staphylococcus aureus at 3 ug/ml; assay type: functional; conditions: read-out: GI; method in brief: as §4
# [31] = tested on: Bacillus subtilis; assay: Growth inhibition of Bacillus subtilis at 30 ug/ml; assay type: functional; conditions: read-out: GI
# [32] = tested on: Bacillus subtilis; assay: Growth inhibition of Bacillus subtilis at 10 ug/ml; assay type: functional; conditions: read-out: GI
# [33] = tested on: Bacillus subtilis; assay: Growth inhibition of Bacillus subtilis at 3 ug/ml; assay type: functional; conditions: read-out: GI; method in brief: as §4
smiles,measurement,setting,value
C/C(=N\NC(N)=S)c1sc(-c2ccccc2)nc1C,MIC90,[1],3.67 µg/mL
same,MIC90,[2],1.94 µg/mL
same,IC50,[3],0.12 µg/mL
same,MIC90,[3],1.78 µg/mL
same,IC50,[4],0.78 µg/mL
same,MIC90,[4],2.05 µg/mL
same,IC50,[5],0.94 µg/mL
same,MIC90,[5],3.04 µg/mL
same,IC50,[6],0.97 µg/mL
same,MIC90,[6],3.46 µg/mL
same,GI50,[7]; THP1 cells,81.5 µg/mL
same,GI90,[7]; thp-1,> 100 µg/mL
same,GI50,[8]; MCF7 cells,26 µg/mL
same,GI90,[8]; mcf7,> 100 µg/mL
same,GI50,[9]; HCT116 cells,47.3 µg/mL
same,GI90,[9]; hct-116,> 100 µg/mL
same,selectivity ratio,[10],15
same,selectivity ratio,[11],13
same,selectivity ratio,[12],9
same,selectivity ratio,[13],8
same,selectivity ratio,[14],27
same,selectivity ratio,[15],23
same,selectivity ratio,[16],16
same,selectivity ratio,[17],14
same,selectivity ratio,[18],46
same,selectivity ratio,[19],40
same,selectivity ratio,[20],27
same,selectivity ratio,[21],24
same,inhibition of growth at 30 µg/mL,[22],79.6%
same,inhibition of growth at 10 µg/mL,[23],66.7%
same,inhibition of growth at 3 µg/mL,[24],50.9%
same,inhibition of growth at 30 µg/mL,[25],79.4%
same,inhibition of growth at 10 µg/mL,[26],65.1%
same,inhibition of growth at 3 µg/mL,[27],47.4%
same,inhibition of growth at 30 µg/mL,[28],78.4%
same,inhibition of growth at 10 µg/mL,[29],64.5%
same,inhibition of growth at 3 µg/mL,[30],47.5%
same,inhibition of growth at 30 µg/mL,[31],76.7%
same,inhibition of growth at 10 µg/mL,[32],61.8%
same,inhibition of growth at 3 µg/mL,[33],43.4%
